HCV NS3 hel inh = inhibitors of HCV NS3 helicase, primary screen, biochemical, Cy5 molecular beacon fluorescence. Hepatitis C virus NS3 helicase. NS3 helicase DNA unwinding. inhibition, % at 10.9 µM. actives 0.56% (n = 290,000);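 active = inhibition above the mean of all tested compounds plus 3 SD, set per campaign, cut at about 35% in these data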;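 note: 0% = DMSO wells and 100% = thioflavine S control wells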
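assay system = NS3 helicase fragment of HCV | buffer or medium = MOPS pH 6.5, MgCl2, DTT, Tween20, BSA | timing = 60 min unwinding reaction at 25 °C after ATP addition | signal = Cy5 beacon fluorescence read at start and 1 h | read-out basis = % inhibition of unwinding | control set = low DMSO, high thioflavine S at 110 µM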
XBP1 UPR activ = activators of adaptive XBP1 UPR arm, primary screen, cell-based, CHO-XBP1 luciferase reporter, luminescence, uHTS | IRE1-XBP1 UPR activation; percent of tunicamycin response, DMSO as zero | activation, % at 20 µM | actives 0.33% (n = 330,000);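 active = versus positive control, 20 µM dose yields 30% or more activation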;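 note: 100% = tunicamycin at 10 µg/mL and 0% = DMSO only wells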
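Material: CHO-XBP1 cells stably carrying IRE1-XBP1-driven luciferase reporter | Medium: F12 with 10% serum | Compound dosing: 20 µM single concentration, DMSO 1% | Incubation: Overnight seeding at 37 °C, 6 h compound treatment at 37 °C | Detection: Steady-Glo luminescence read | Read-out basis: % activation of reporter signal versus tunicamycin and DMSO controls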
p97 ATPase inh = inhibitors of human p97 ATPase, primary screen, biochemical; Transitional endoplasmic reticulum ATPase (Homo sapiens), P55072; recombinant p97 ATPase, Kinase-Glo ATP luminescence, 3 h; inhibition, % at 8 µM; actives 0.42% (n = 220,000); AID 1481, 2009; in the data active = inhibition above about 15%;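 note: 0% = DMSO vehicle and 100% = wells lacking enzyme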
Target sequence (P55072 whole entry, looked up): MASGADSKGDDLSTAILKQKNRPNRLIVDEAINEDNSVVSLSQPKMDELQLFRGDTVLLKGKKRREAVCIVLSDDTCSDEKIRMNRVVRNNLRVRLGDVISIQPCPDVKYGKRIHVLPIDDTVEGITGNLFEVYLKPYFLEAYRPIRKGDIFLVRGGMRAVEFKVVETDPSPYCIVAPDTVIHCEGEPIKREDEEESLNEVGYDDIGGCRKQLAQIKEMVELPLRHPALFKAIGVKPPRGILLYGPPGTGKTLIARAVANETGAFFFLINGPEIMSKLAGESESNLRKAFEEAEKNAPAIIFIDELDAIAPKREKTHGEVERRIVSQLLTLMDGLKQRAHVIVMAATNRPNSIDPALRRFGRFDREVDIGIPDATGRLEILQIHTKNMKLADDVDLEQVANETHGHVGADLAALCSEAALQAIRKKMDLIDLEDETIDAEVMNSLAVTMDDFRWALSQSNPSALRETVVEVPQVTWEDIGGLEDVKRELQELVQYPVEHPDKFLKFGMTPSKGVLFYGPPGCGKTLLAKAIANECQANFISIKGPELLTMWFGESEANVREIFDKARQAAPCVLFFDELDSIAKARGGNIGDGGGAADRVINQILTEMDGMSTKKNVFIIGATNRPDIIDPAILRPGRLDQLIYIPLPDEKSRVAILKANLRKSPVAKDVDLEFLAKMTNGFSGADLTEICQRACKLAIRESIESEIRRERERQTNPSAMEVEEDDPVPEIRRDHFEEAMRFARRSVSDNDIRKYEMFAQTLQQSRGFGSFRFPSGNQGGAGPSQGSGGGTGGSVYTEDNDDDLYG
M18AAP inhibitor = PfM18AAP inhibitors, malaria aminopeptidase, primary screen, biochemical, QFRET, recombinant enzyme; M18 aspartyl aminopeptidase (Plasmodium falciparum 3D7); H-Glu-NHMec fluorogenic cleavage; inhibition, % at 7.35 µM; actives 1.2% (n = 290,000);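 active = inhibition above the campaign mean inhibition over all tested compounds plus 3 SD, cut at about 28% in these data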;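 note: 0% = plate median of test compound wells and 100% = 2 mM ZnCl2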
CHOP inhibitor = inhibitors of CHOP promoter induction, primary screen, cell-based, unfolded protein response, luciferase reporter | CHO-K1 CHOP-promoter luciferase, tunicamycin-induced, 15-18 h | inhibition, % at 10 µM | actives 3.8% (n = 220,000) | AID 2732, 2010;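 active = compounds that reduced the stress-induced luciferase reporter signal by more than about 70% of percent inhibition, limit read from the data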;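 note: 0% = tunicamycin plus vehicle and 100% = wells without tunicamycin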
UPR CHOP act = activators of apoptotic CHOP UPR arm, primary screen, cell-based, CHO-CHOP luciferase reporter, luminescence, uHTS; activation, % at 10 µM; UPR activation; percent of tunicamycin response over DMSO baseline; actives 0.34% (n = 330,000);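 active = at 10 µM dose, activation of 40% or more, normalized to positive control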;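 note: 100% = tunicamycin at 10 µg/mL and 0% = DMSO alone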
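Assay system: CHO cells with stable CHOP pathway luciferase reporter; Buffer or medium: F12 plus 10% serum; Times: 16-18 h cell attachment, then 6 h compound exposure, 37 °C; Signal: luciferase luminescence; Read-out basis: percent activation relative to tunicamycin control; Control set: tunicamycin high control, DMSO low control.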
* hit, by the source's call. Rows were chosen to be rich in hits. Some 4.5% of all compounds tested hit in one or more screens of this group.

Screening CCOC(=O)c1sc2nc(NC(=O)C3CC3)sc2c1C returned HCV NS3 hel inh -6.4, XBP1 UPR activ 3.4, p97 ATPase inh -5.4, M18AAP inhibitor -0.8, CHOP inhibitor 98.7* and UPR CHOP act 5.6.
COc1ccc(C(=O)c2sc(NC(C)C)nc2N)cc1OC was read as HCV NS3 hel inh -10.2, XBP1 UPR activ 0.6, p97 ATPase inh 1.8, M18AAP inhibitor -5.6, CHOP inhibitor 46.4 and UPR CHOP act -4.2.
`CC1=C(C)CS(=O)N(c2ccc(S(N)(=O)=O)cc2)C1` (configuration not stated) gave HCV NS3 hel inh 3.9, XBP1 UPR activ -3.2, p97 ATPase inh -1.8, M18AAP inhibitor 29.8*, CHOP inhibitor -24.9 and UPR CHOP act 14.0.
`CCOC(=O)n1c(=O)n(Cc2ccc(Cl)c(Cl)c2)c2ccccc21` gave HCV NS3 hel inh -5.7, XBP1 UPR activ -2.0, p97 ATPase inh -4.8, M18AAP inhibitor 6.1, CHOP inhibitor 81.3* and UPR CHOP act 0.2.
`S=C(Nc1ccc(N2CCOCC2)cc1)Nc1ccc2snnc2c1` gave HCV NS3 hel inh -15.0, XBP1 UPR activ -3.4, p97 ATPase inh 3.1, M18AAP inhibitor 30.1*, CHOP inhibitor -9.7 and UPR CHOP act 0.9.
O=c1cc(N2CCCCC2)c(-c2ccccc2)nn1Cc1ccccc1Cl was read as HCV NS3 hel inh -12.3, XBP1 UPR activ -4.0, p97 ATPase inh -4.4, M18AAP inhibitor -0.5, CHOP inhibitor 90.2* and UPR CHOP act 1.7.
Cc1ccc(OCCC(=O)OCC(=O)N2CCN(S(=O)(=O)c3ccc(C)cc3)CC2)cc1 was read as XBP1 UPR activ 1.5 and UPR CHOP act -0.3.
For O=[N+]([O-])c1ccc(Nc2ccccc2F)nc1 the results were HCV NS3 hel inh 0.1, XBP1 UPR activ -2.9, p97 ATPase inh -2.7, M18AAP inhibitor -3.5, CHOP inhibitor 6.9 and UPR CHOP act -0.3.
Screening Cn1cccc1C(=O)NC(=O)COC(=O)CC12CC3CC(CC(C3)C1)C2 returned HCV NS3 hel inh 8.4, XBP1 UPR activ -1.5, p97 ATPase inh -6.9, M18AAP inhibitor 6.6, CHOP inhibitor 79.6* and UPR CHOP act -3.0.
`CS(=O)(=O)Oc1ccc2c(c1)O/C(=C\c1cccc([N+](=O)[O-])c1)C2=O` gave HCV NS3 hel inh -4.5, XBP1 UPR activ 2.6, M18AAP inhibitor 2.1 and UPR CHOP act 3.4.
For Cc1cc(Nc2ccccc2)c2c([N+](=O)[O-])c(C)cc(C)c2n1 the results were HCV NS3 hel inh -9.1, XBP1 UPR activ 6.3, p97 ATPase inh -2.3, M18AAP inhibitor 2.2, CHOP inhibitor 91.5* and UPR CHOP act -2.6.
For O=C(Nn1nnnc1Nc1ccccc1)C12CC3CC(CC(C3)C1)C2 the results were HCV NS3 hel inh 6.4, XBP1 UPR activ -7.7, p97 ATPase inh -2.3, M18AAP inhibitor -5.6, CHOP inhibitor 93.8* and UPR CHOP act -0.4.
`Cc1cc(NC(=O)c2cccnc2)ccc1Br` gave HCV NS3 hel inh 11.0, XBP1 UPR activ 1.9, M18AAP inhibitor 0.8 and UPR CHOP act 3.3.
Cc1ccc(S(=O)(=O)NNC2CC(=O)N(c3ccc(Br)cc3)C2=O)cc1 (configuration not stated) was read as HCV NS3 hel inh 7.6, XBP1 UPR activ -0.2, p97 ATPase inh -0.5, M18AAP inhibitor 1.8, CHOP inhibitor 73.2* and UPR CHOP act -1.7.
Screening O=C(c1ccco1)N1CCN(C(=O)N2CCCC2)CC1 returned HCV NS3 hel inh -7.2, XBP1 UPR activ 3.6, p97 ATPase inh 3.2, M18AAP inhibitor 0.1, CHOP inhibitor -0.1 and UPR CHOP act -0.8.
Screening COc1ccc(OCc2cccc(C(=O)NN)c2)cc1 returned HCV NS3 hel inh -4.3, XBP1 UPR activ -8.4, p97 ATPase inh -0.7, M18AAP inhibitor -1.0, CHOP inhibitor 72.3* and UPR CHOP act -7.5.
`COc1ccc(C(=O)Nc2cc3c(cc2OC)CCCC3)cc1Br` gave HCV NS3 hel inh -1.0, XBP1 UPR activ -2.0, p97 ATPase inh 2.7, M18AAP inhibitor -11.5, CHOP inhibitor 82.3* and UPR CHOP act 2.2.
O=C(Nc1nc2c(s1)CCCC2)Oc1ccccc1 was read as HCV NS3 hel inh 2.6, XBP1 UPR activ -0.8, p97 ATPase inh -4.9, M18AAP inhibitor 2.7, CHOP inhibitor 55.5 and UPR CHOP act 3.4.
For Cc1ccc2nc(C(Cl)(Cl)Cl)nc(N/N=C/c3ccncc3)c2c1 the results were HCV NS3 hel inh -6.2, XBP1 UPR activ -0.5, p97 ATPase inh 1.3, M18AAP inhibitor 16.7, CHOP inhibitor 72.1* and UPR CHOP act 0.0.
Cc1cc(Br)c(OCc2ccc(C(=O)N/N=C3\CC(=O)CC(C)(C)C3)cc2)c(Br)c1 was read as HCV NS3 hel inh 9.9, XBP1 UPR activ -1.6, p97 ATPase inh -5.5, M18AAP inhibitor -6.5, CHOP inhibitor 90.5* and UPR CHOP act 1.9.
For C[C@@H](OC(=O)c1[nH]cnc1C(=O)NCc1ccc(CNC(=O)OC(C)(C)C)cc1)c1ccccc1 the results were XBP1 UPR activ 1.8 and UPR CHOP act 1.8.
For COc1cccc(CNc2cccc3cccnc23)c1O the results were HCV NS3 hel inh 0.7, XBP1 UPR activ 4.5, p97 ATPase inh 2.3, M18AAP inhibitor 31.4*, CHOP inhibitor 28.8 and UPR CHOP act 5.1.
`Cc1nonc1NC(=O)CSc1nc2ccccc2o1` gave HCV NS3 hel inh 5.5, XBP1 UPR activ -1.3, M18AAP inhibitor 3.3 and UPR CHOP act 1.6.
For CCc1noc(C)c1C(=O)N1CCCC(CCC(=O)NCc2ccc(F)c(F)c2)C1 (configuration not stated) the results were HCV NS3 hel inh 3.4, XBP1 UPR activ 1.2, p97 ATPase inh 2.8, M18AAP inhibitor -13.0, CHOP inhibitor 3.9 and UPR CHOP act 3.4.
Cc1nn(CC(O)COc2ccc3c(c2)CCC3)c(C)c1Br (configuration not stated) was read as HCV NS3 hel inh -11.2, XBP1 UPR activ -2.5, p97 ATPase inh -2.2, M18AAP inhibitor 2.9, CHOP inhibitor 82.0* and UPR CHOP act 6.9.
Screening CC(=O)N1c2ccc(S(=O)(=O)NCCC(=O)Nc3ncccc3C)cc2CC1C (configuration not stated) returned HCV NS3 hel inh 0.2, XBP1 UPR activ -1.0, M18AAP inhibitor 4.0 and UPR CHOP act -1.1.
CCCC1CCC(c2ccc(C(N)=O)cc2)CC1 (configuration not stated) was read as HCV NS3 hel inh 13.4, XBP1 UPR activ 5.3, p97 ATPase inh -3.7, M18AAP inhibitor 9.2 and UPR CHOP act -1.1.

Screens from PubChem BioAssay.
